Source: PubChem BioAssay
Runt-CBFb FRET – inhibitors of RUNX1 Runt–CBFb binding, primary screen, biochemical, FRET, Cerulean-Runt, Venus-CBFb, uHTS; Cerulean-Runt/Venus-CBFb FRET ratio 530/480, 1 h; inhibition, % at 20 µM; actives 0.46% (n = 220,000); AID 1496, 2009;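 active means inhibition over about 50% at 20 µM in the single-dose screen, limit read from the data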;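 further: 0% = DMSO wells and 100% = excess unlabeled CBFb competitor control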
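Doses: 20 µM compound in 1% DMSO | Material: Cerulean-labeled Runt domain protein | Amount: Each fluorescent fusion protein 100 nM | Schedule: Two 1 h room-temperature incubations shielded from light | Measured by: FRET fluorescence | Evaluation: Loss of energy transfer signal | Controls: Unlabeled CBFb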
RanGTP-Impb inh – inhibitors of RanGTP-importin-beta interaction, primary screen, biochemical, FRET, CFP-Ran, YFP-importin-beta, homogeneous. inhibition, % (test concentration not listed). cell-free CFP-Ran/YFP-importin-beta FRET ratio. actives 1.1% (n = 300,000);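 active means more than half of the replicate wells show a fall in the fluorescence ratio signal beyond about 16%, limit read from the data, passing the limit was not always enough; inconclusive means exactly half of the replicate wells pass the set limit; inactive means fewer than half of replicates pass the limit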;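 further: 0% = DMSO wells and 100% = Ran loaded with GDP instead of GTP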
MEX-5 binding – MEX-5 zinc finger RNA-binding disruptors – biochemical, C. elegans, fluorescence polarization, MLPCN library, primary screen. Zinc finger protein mex-5 (Caenorhabditis elegans), Q9XUB2. MEX-5/FITC-TCR2 RNA binding; stronger effect = lower value. activity score (negative = inhibition of binding), % at 10 µM. actives 0.38% (n = 300,000). AID 1832, 2009;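 active means inhibition past about -25% in most replicates, and total fluorescence under double the plate's negative control median, limit read from the data; inconclusive means replicates evenly split on the limit, or fluorescence at least double controls; inactive means too little inhibition in most replicates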;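 further: 0% = DMSO and -100% = 5 µM competing unlabeled TCR2 RNA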
EBV gp42 inh – Epstein-Barr virus gp42 inhibitors, primary screen, biochemical, uHTS, fluorescence polarization. actives 0.42% (n = 220,000). AID 1085, 2008. inhibition, % (tested at 21.74 µM). Glycoprotein 42 (Epstein-Barr virus (strain AG876)), Q1HVG2. Fluorescence polarization binding assay, mP read-out
Target sequence (Q1HVG2 whole entry, looked up): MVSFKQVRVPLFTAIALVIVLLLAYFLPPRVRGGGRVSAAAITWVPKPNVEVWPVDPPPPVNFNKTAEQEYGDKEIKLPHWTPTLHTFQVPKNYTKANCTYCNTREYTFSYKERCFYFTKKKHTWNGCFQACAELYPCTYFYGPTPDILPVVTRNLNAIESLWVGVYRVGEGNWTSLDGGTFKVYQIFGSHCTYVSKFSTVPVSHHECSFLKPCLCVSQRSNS
PKD1 inh – inhibitors of human PKD1 kinase, biochemical, fluorescence polarization; Serine/threonine-protein kinase D1 (Homo sapiens), Q15139; PKD1 kinase fluorescence polarization assay; inhibition, % (no concentration beside the values); actives 0.056% (n = 200,000)
Runt-SMMHC FRET – inhibitors of RUNX1 Runt–CBFb-SMMHC binding, primary screen, biochemical, FRET, Cerulean-Runt, Venus-CBFb-SMMHC, uHTS. AID 1434, 2008. Runt-related transcription factor 1 (Homo sapiens) + Core-binding factor subunit beta …. actives 0.74% (n = 220,000). Cerulean-Runt/Venus-CBFb-SMMHC FRET ratio 530/480, 1 h. inhibition, % at 20 µM;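 active means mean inhibition across duplicate retests at 20 µM reaching about 50%, limit read from the data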;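 further: 0% = DMSO wells and 100% = wells with excess untagged CBFb-SMMHC; inhibitors lower the FRET ratio by blocking Runt binding to CBFb-SMMHC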
Runt-CBFb TRFRET – inhibitors of RUNX1 Runt–CBFb binding, biochemical, TR-FRET; shares compounds with Runt-CBFb FRET; actives 20% (n = 480); inhibition, % at 20 µM; TR-FRET RUNX1 Runt domain-CBFb binding; in the data active means inhibition above about 40%
YIC FRET counter – YIC intramolecular FRET probe signal interference, dose response, counter-screen for RanGTP-importin-beta inhibitor project, biochemical, fluorescence FRET. shares compounds with RanGTP-Impb inh. Purified YIC probe, intramolecular FRET ratio YFP/CFP. IC50, µM. actives 40% (n = 1,000);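 active means fitted half-maximal inhibitory concentration no more than tenfold above the top dose tested; inconclusive means flat fit with 30 to 70% activity, or poor fit; inactive means half-maximal concentration beyond tenfold above the top dose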
* marks the source's active call; other numbers are inactive results; ? = inconclusive; . = not tested or not shown. Sampled rows, rich in hits. Any-hit rate of the full collection: about 2%. Unless noted, no stated cut-off is given here; in the data, active means inhibition above about 50%; inactive means the rest.

SMILES	Runt-CBFb FRET	RanGTP-Impb inh	MEX-5 binding	EBV gp42 inh	PKD1 inh	Runt-SMMHC FRET	Runt-CBFb TRFRET	YIC FRET counter
CC(=O)N1CCc2c(sc(NC(=O)c3ccc4c(c3)OCCO4)c2C#N)C1	64.6*	39.0*	2.6	-8.6	-8.0	90.4*	-246.3	51.8*
CCc1ccc(S(=O)(=O)Nc2ccc(-c3nc4cccnc4s3)cc2)s1	80.3*	39.5*	-2.0	-4.2	-11.6	147.8*	17.2	9.71*
CCN1C2=C(C(=O)CCC2)C(c2ccc(O)c(Br)c2)C2=C1CCCC2=O	53.9*	35.1*	-8.5	13.2	4.0	122.2*	27.2	8.39*
CCOc1ccc(Nc2c3ccccc3nc3ccccc23)cc1	59.9*	54.4*	0.8	-11.4	.	3.3	41.4*	>50
C=CCn1c(N)c(C(=O)OCCC)c2nc3ccccc3nc21	69.0*	21.2*	-1.1	-19.6	-4.0	118.8*	16.0	>50
Cc1cc2[nH]c(=O)c(=O)[nH]c2cc1S(=O)(=O)N1CCC(C)CC1	.	0.3	-2.9	.	.	.	.	.
CC(=O)N1N=C(c2cccs2)CC1c1cccs1 (stereo not drawn)	-0.1	-0.1	0.8	2.9	3.7	1.3	.	.
COCCN1C=C(C(=O)OC)C(c2cc(Br)c(OC)c(OC)c2)C(C(=O)OC)=C1	73.0*	20.0*	1.2	-3.9	-3.0	142.4*	38.8	30.5*
COc1cccc(C(=O)CC(=O)C(=O)Nc2cc(OC)c(OC)c(OC)c2)c1	.	0.3	-1.8	.	.	.	.	.
COc1ccccc1N1CCN(C(=O)NC23CC4CC(CC(C4)C2)C3)CC1	1.3	0.0	-5.3	5.3	-5.0	-1.5	.	.
CCOC(=O)/C=C1\SCC(=O)N1CC(=O)Nc1ccc(OC)c(OC)c1	-2.0	7.9	0.5	-19.4	-6.4	7.2	.	.
CCc1cccc(OCC(=O)Nc2ccccc2N2CCCC2)c1	.	.	-1.0	.	.	.	.	.
CCOCCCNC(=O)/C(C#N)=C/c1cc(Br)c(O)c(Br)c1	68.1*	38.4*	1.7	-6.1	.	116.3*	-20.2	14.8*
CCOc1ccc(OCCOC(=O)CN(C)S(=O)(=O)c2ccc(NC(C)=O)cc2)cc1	.	5.7	-2.3	.	.	.	.	.
CCC(Oc1ccccc1OC)C(=O)N1CC(=O)Nc2ccccc21 (stereo not drawn)	.	6.8	-0.7	.	.	.	.	.
COCCNC(=O)/C(C#N)=C/c1cc(Br)c(O)c(OC)c1	23.9	-2.3	4.4	-43.0	2.5	45.9	.	.
Cn1c(=O)c2c(ncn2CCOc2ccc(F)cc2)n(C)c1=O	.	16.4*	3.3	.	.	.	.	>50
CCc1c(C)c2cc(Cl)c(O)c(CN3CCCCC3)c2oc1=O	84.9*	22.1*	-7.1	-5.6	1.2	156.4*	-5.7	26.4*
Cc1ccc(/C=C2\SC(=S)N(C3CCS(=O)(=O)C3)C2=O)o1 (stereo not drawn)	6.7	7.3	-1.3	-38.6	-5.0	-34.6	.	.
CCc1c(C)c(C#N)c2nc3ccccc3n2c1NCCN(C)C	15.5	?	-2.3	-6.5	2.4	26.1	.	.
CCCCn1c(NC(=O)c2ccc(Br)o2)c(S(=O)(=O)c2ccccc2)c2nc3ccccc3nc21	64.0*	25.4*	-4.7	34.5	0.6	135.7*	2.3	4.89*
COC(=O)CN1C2=NCCCN2c2ccccc21	1.1	-1.8	-1.0	-21.0	4.4	-6.3	.	.
CCc1ccc(N2C(=O)Nc3ccccc3C2(O)C(=O)N2CCN(c3ccccn3)CC2)cc1 (stereo not drawn)	1.2	-2.3	1.1	-8.8	-3.9	-0.5	.	.
